ChEMBL document CHEMBL5356993, “Novel pyrazolo[3,4-d]pyrimidine derivatives: design, synthesis, anticancer evaluation, VEGFR-2 inhibition, and antiangiogenic activity” (RSC Med Chem, 2023)

Legend:
Format in all cases: functional
Details in all cases: read-out: GI
[1] = test system: A549; experiment: Antiproliferative activity against human A549 cells assessed as cell growth inhibition at 10 uM incubated for 48 hrs by SRB assay relative to control
[2] = test system: HCT-116; experiment: Antiproliferative activity against human HCT-116 cells assessed as cell growth inhibition at 10 uM incubated for 48 hrs by SRB assay relative to control
[3] = test system: SN12C; experiment: Antiproliferative activity against human SN12C cells assessed as cell growth inhibition at 10 uM incubated for 48 hrs by SRB assay relative to control
[4] = test system: OVCAR-8; experiment: Antiproliferative activity against human OVCAR-8 cells assessed as cell growth inhibition at 10 uM incubated for 48 hrs by SRB assay relative to control
[5] = test system: MDA-MB-435; experiment: Antiproliferative activity against human MDA-MB-435 cells assessed as cell growth inhibition at 10 uM incubated for 48 hrs by SRB assay relative to control
[6] = test system: SF-295; experiment: Antiproliferative activity against human SF-295 cells assessed as cell growth inhibition at 10 uM incubated for 48 hrs by SRB assay relative to control
Method in brief: (§1)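 Cells plated in 96-well plates at […] cells/well and preincubated 24 h at 37 °C, 5% CO2. Time-zero plates were TCA-fixed. Compound was diluted in medium with 50 µg/mL gentamicin and cells exposed for 48 h. Adherent cells fixed with 10% final TCA; suspension cells with 16% final TCA. Plates stained with 0.4% SRB in 1% acetic acid, dye solubilized in 10 mM Trizma, absorbance read at 515 nm. Percent growth calculated against time-zero and control.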

[7] = test system: A498; experiment: Antiproliferative activity against human A498 cells assessed as cell growth inhibition at 10 uM incubated for 48 hrs by SRB assay relative to control; method in brief: as §1
[8] = test system: MOLT-4; experiment: Antiproliferative activity against human MOLT-4 cells assessed as cell growth inhibition at 10 uM incubated for 48 hrs by SRB assay relative to control
[9] = test system: RPMI-8226; experiment: Antiproliferative activity against human RPMI-8226 cells assessed as cell growth inhibition at 10 uM incubated for 48 hrs by SRB assay relative to control
[10] = test system: HOP-92; experiment: Antiproliferative activity against human HOP-92 cells assessed as cell growth inhibition at 10 uM incubated for 48 hrs by SRB assay relative to control; method in brief: as §1
[11] = test system: Malme-3M; experiment: Antiproliferative activity against human Malme-3M cells assessed as cell growth inhibition at 10 uM incubated for 48 hrs by SRB assay relative to control
[12] = test system: ACHN; experiment: Antiproliferative activity against human ACHN cells assessed as cell growth inhibition at 10 uM incubated for 48 hrs by SRB assay relative to control
[13] = test system: SF-539; experiment: Antiproliferative activity against human SF-539 cells assessed as cell growth inhibition at 10 uM incubated for 48 hrs by SRB assay relative to control; method in brief: as §1
[14] = test system: OVCAR-4; experiment: Antiproliferative activity against human OVCAR-4 cells assessed as cell growth inhibition at 10 uM incubated for 48 hrs by SRB assay relative to control
[15] = test system: NCI-H522; experiment: Antiproliferative activity against human NCI-H522 cells assessed as cell growth inhibition at 10 uM incubated for 48 hrs by SRB assay relative to control; method in brief: as §1
[16] = test system: SF-268; experiment: Antiproliferative activity against human SF-268 cells assessed as cell growth inhibition at 10 uM incubated for 48 hrs by SRB assay relative to control
[17] = test system: HL-60(TB); experiment: Antiproliferative activity against human HL-60(TB) cells assessed as cell growth inhibition at 10 uM incubated for 48 hrs by SRB assay relative to control
Method in brief: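 Cells were plated at […] cells/well and preincubated 24 h at 37°C, 5% CO2, with time-zero plates TCA-fixed. Compound was diluted from DMSO stock in medium with 50 µg/mL gentamicin, then exposed for 48 h. Settled suspension cells were fixed with 80% TCA (final 16%), stained with 0.4% SRB and solubilized in 10 mM Trizma, A515. Growth was taken relative to Tz and control.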

[18] = test system: KM12; experiment: Antiproliferative activity against human KM12 cells assessed as cell growth inhibition at 10 uM incubated for 48 hrs by SRB assay relative to control; method in brief: as §1
[19] = test system: SNB-19; experiment: Antiproliferative activity against human SNB-19 cells assessed as cell growth inhibition at 10 uM incubated for 48 hrs by SRB assay relative to control
Method in brief: (§2)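 Cells pre-incubated 24 h at 37°C, 5% CO2, then exposed to compound (DMSO stock diluted in medium with 50 µg/mL gentamicin) for 48 h. Adherent cells fixed with cold TCA (final 10%, 60 min, 4°C); suspension cells fixed with 16% TCA final. Stained with 0.4% SRB in 1% acetic acid for 10 min, dye solubilized in 10 mM Trizma base, absorbance read at 515 nm. Growth calculated against time-zero and untreated control plates.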

[20] = test system: SNB-75; experiment: Antiproliferative activity against human SNB-75 cells assessed as cell growth inhibition at 10 uM incubated for 48 hrs by SRB assay relative to control; method in brief: as §2
[21] = test system: U-251; experiment: Antiproliferative activity against human U-251 cells assessed as cell growth inhibition at 10 uM incubated for 48 hrs by SRB assay relative to control; method in brief: as §2
[22] = test system: HCC 2998; experiment: Antiproliferative activity against human HCC 2998 cells assessed as cell growth inhibition at 10 uM incubated for 48 hrs by SRB assay relative to control
[23] = test system: HT-29; experiment: Antiproliferative activity against human HT-29 cells assessed as cell growth inhibition at 10 uM incubated for 48 hrs by SRB assay relative to control; method in brief: as §1
[24] = test system: TK-10; experiment: Antiproliferative activity against human TK-10 cells assessed as cell growth inhibition at 10 uM incubated for 48 hrs by SRB assay relative to control; method in brief: as §2
[25] = test system: SK-MEL-28; experiment: Antiproliferative activity against human SK-MEL-28 cells assessed as cell growth inhibition at 10 uM incubated for 48 hrs by SRB assay relative to control; method in brief: as §1
[26] = test system: NCI-H226; experiment: Antiproliferative activity against human NCI-H226 cells assessed as cell growth inhibition at 10 uM incubated for 48 hrs by SRB assay relative to control; method in brief: as §1
[27] = test system: NCI-H23; experiment: Antiproliferative activity against human NCI-H23 cells assessed as cell growth inhibition at 10 uM incubated for 48 hrs by SRB assay relative to control
[28] = test system: PC-3; experiment: Antiproliferative activity against human PC-3 cells assessed as cell growth inhibition at 10 uM incubated for 48 hrs by SRB assay relative to control
[29] = test system: HCT-15; experiment: Antiproliferative activity against human HCT-15 cells assessed as cell growth inhibition at 10 uM incubated for 48 hrs by SRB assay relative to control
[30] = test system: OVCAR-3; experiment: Antiproliferative activity against human OVCAR-3 cells assessed as cell growth inhibition at 10 uM incubated for 48 hrs by SRB assay relative to control; method in brief: as §1
[31] = test system: LOX IMVI; experiment: Antiproliferative activity against human LOX IMVI cells assessed as cell growth inhibition at 10 uM incubated for 48 hrs by SRB assay relative to control
[32] = test system: 786-0; experiment: Antiproliferative activity against human 786-0 cells assessed as cell growth inhibition at 10 uM incubated for 48 hrs by SRB assay relative to control

| SMILES | inhibition of growth at 10 µM [1] [%] | inhibition of growth at 10 µM [2] [%] | inhibition of growth at 10 µM [3] [%] | inhibition of growth at 10 µM [4] [%] | inhibition of growth at 10 µM [5] [%] | inhibition of growth at 10 µM [6] [%] | inhibition of growth at 10 µM [7] [%] | inhibition of growth at 10 µM [8] [%] | inhibition of growth at 10 µM [9] [%] | inhibition of growth at 10 µM [10] [%] | inhibition of growth at 10 µM [11] [%] | inhibition of growth at 10 µM [12] [%] | inhibition of growth at 10 µM [13] [%] | inhibition of growth at 10 µM [14] [%] | inhibition of growth at 10 µM [15] [%] | inhibition of growth at 10 µM [16] [%] | inhibition of growth at 10 µM [17] [%] | inhibition of growth at 10 µM [18] [%] | inhibition of growth at 10 µM [19] [%] | inhibition of growth at 10 µM [20] [%] | further results |
| --- | --- | --- | --- | --- | --- | --- | --- | --- | --- | --- | --- | --- | --- | --- | --- | --- | --- | --- | --- | --- | --- |
| Cc1nc2c(cnn2-c2ccccc2)c(=O)n1-c1ccc(NC(=O)c2ccc(Cl)cc2)cc1 | 26.1 | 44.5 | 17 | 43.4 | 30.2 | 45.9 | < 15 | 30.7 | 52.9 | 37.8 | 33.3 | 32.6 | < 15 | 53.9 | 32.3 | < 15 | 48.1 | 19.2 | 16.3 | 27.5 | inhibition of growth at 10 µM [21]: < 15%; inhibition of growth at 10 µM [22]: 15.8%; inhibition of growth at 10 µM [23]: 28%; inhibition of growth at 10 µM [24]: 19.9%; inhibition of growth at 10 µM [25]: 17.1%; inhibition of growth at 10 µM [26]: 49.1%; inhibition of growth at 10 µM [27]: 47.2%; inhibition of growth at 10 µM [28]: 36.7%; inhibition of growth at 10 µM [29]: 23.2%; inhibition of growth at 10 µM [30]: 17.4%; inhibition of growth at 10 µM [31]: 33.4%; inhibition of growth at 10 µM [32]: 20.3% |
| Cc1nc2c(cnn2-c2ccccc2)c(=O)n1-c1ccc(N)cc1 | < 15 | 25.9 | 21.1 | < 15 | 22.9 | 27.1 | 16.8 | < 15 | 48.2 | < 15 | 17.8 | 27.1 | 19.4 | 48.7 | < 15 | 17.4 | < 15 | < 15 | < 15 | 28.1 | inhibition of growth at 10 µM [21]: < 15%; inhibition of growth at 10 µM [22]: < 15%; inhibition of growth at 10 µM [23]: < 15%; inhibition of growth at 10 µM [24]: 21.8%; inhibition of growth at 10 µM [25]: < 15%; inhibition of growth at 10 µM [26]: 18%; inhibition of growth at 10 µM [27]: 40.1%; inhibition of growth at 10 µM [28]: 18%; inhibition of growth at 10 µM [29]: < 15%; inhibition of growth at 10 µM [30]: < 15%; inhibition of growth at 10 µM [31]: 18.5%; inhibition of growth at 10 µM [32]: < 15% |
| CC(=O)Nc1ccc(-n2c(C)nc3c(cnn3-c3ccccc3)c2=O)cc1 | < 15 | 28.9 | 26.1 | 20 | 21.1 | 36.5 | 16.1 | 43.6 | 47.5 | 17 | 22.3 | 29.8 | 18.9 | 44.8 | 25 | < 15 | 28.3 | < 15 | 16.4 | < 15 | inhibition of growth at 10 µM [21]: < 15%; inhibition of growth at 10 µM [22]: < 15%; inhibition of growth at 10 µM [23]: < 15%; inhibition of growth at 10 µM [24]: 20.4%; inhibition of growth at 10 µM [25]: < 15%; inhibition of growth at 10 µM [26]: 33.5%; inhibition of growth at 10 µM [27]: 31.7%; inhibition of growth at 10 µM [28]: 30.3%; inhibition of growth at 10 µM [29]: 15.1%; inhibition of growth at 10 µM [30]: < 15%; inhibition of growth at 10 µM [31]: 21.1%; inhibition of growth at 10 µM [32]: < 15% |
| Cc1nc2c(cnn2-c2ccccc2)c(=O)n1-c1ccc(N2C(=O)C=CC2=O)cc1 | < 15 | < 15 | < 15 | < 15 | < 15 | < 15 | < 15 | < 15 | < 15 | < 15 | < 15 | < 15 | < 15 | < 15 | < 15 | < 15 | < 15 | < 15 | < 15 | < 15 | inhibition of growth at 10 µM [21]: < 15%; inhibition of growth at 10 µM [22]: < 15%; inhibition of growth at 10 µM [23]: < 15%; inhibition of growth at 10 µM [24]: < 15%; inhibition of growth at 10 µM [25]: < 15%; inhibition of growth at 10 µM [26]: < 15%; inhibition of growth at 10 µM [27]: < 15%; inhibition of growth at 10 µM [28]: < 15%; inhibition of growth at 10 µM [29]: < 15%; inhibition of growth at 10 µM [30]: < 15%; inhibition of growth at 10 µM [31]: < 15%; inhibition of growth at 10 µM [32]: < 15% |
| Cc1ccc(C(=O)Nc2ccc(-n3c(C)nc4c(cnn4-c4ccccc4)c3=O)cc2)cc1 | 34.2 | 48.5 | 26.7 | 23.2 | 29.4 | 49.4 | < 15 | 65.7 | 41.6 | < 15 | 32.3 | 38.2 | 18.6 | 50.2 | 28.8 | < 15 | 48.6 | 22.5 | 17.9 | 17.2 | inhibition of growth at 10 µM [21]: < 15%; inhibition of growth at 10 µM [22]: < 15%; inhibition of growth at 10 µM [23]: 28.8%; inhibition of growth at 10 µM [24]: 17.7%; inhibition of growth at 10 µM [25]: 19.3%; inhibition of growth at 10 µM [26]: 45.2%; inhibition of growth at 10 µM [27]: 46.5%; inhibition of growth at 10 µM [28]: 28.4%; inhibition of growth at 10 µM [29]: 24.6%; inhibition of growth at 10 µM [30]: < 15%; inhibition of growth at 10 µM [31]: 32.8%; inhibition of growth at 10 µM [32]: < 15% |
